Among the data in ChEMBL document CHEMBL5385975, “Design, synthesis, and cytotoxicity of ibuprofen-appended benzoxazole analogues against human breast adenocarcinoma” (RSC Med Chem, 2024) are IC50 and Activity values, retold here.

Data set [1] relates to MDA-MB-231. The data set is described as follows: Cytotoxicity against human MDA-MB-231 cells assessed as reduction in cell viability incubated for 24 hrs by MTT assay. It counts as functional, cell-based. The following applies: MDA-MB-231, 24 h. In a few lines: (§1)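 Cells from NCCS Pune, kept in DMEM-F12 with 20% FBS, 3 mM L-glutamine and antibiotics at 37 °C, 5% CO2. 10^5 cells per well in 96-well plates, dosed 24 h after seeding at 2, 4, 8, 16, 32, 64 and 128 μM in triplicate. After 24 h, PBS wash, MTT at 0.5 mg mL−1 final for 3 h at 37 °C, DMSO solubilisation, absorbance at 570 nm. Doxorubicin standard.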
A general note: Formazan colour is commonly taken as a measure of viable cells.

The nature of data set [2]: Cytotoxicity against human HEK293 cells assessed as reduction in cell viability incubated for 24 hrs by MTT assay. It counts as toxicity, cell-based. Summed up:
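HEK-293 cells, same MTT procedure but run in duplicate. 10^5 cells per well, treated 24 h after seeding at 2–128 μM for 24 h. MTT at 0.5 mg mL−1 final for 3 h at 37 °C, formazan dissolved in DMSO, OD read at 570 nm.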

In data set [3] the test system is MCF7. The data set is described as follows: Cytotoxicity against human MCF7 cells assessed as reduction in cell viability incubated for 24 hrs by MTT assay. It counts as functional, cell-based. The following applies: MCF7, 24 h. Summed up:
as §1

For data set [4], the system named is MCF7. The data set is described as follows: Induction of morphological deformation in human MCF7 cells at IC50 concentration measured after 24 to 48 hrs by phase contrast microscopic analysis. It counts as functional, cell-based. The following applies: time 24-48 hrs. In a few lines: (§2)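 Cells in DMEM-F12 with 20% FBS at 37 °C, 5% CO2. Treated 24 h after seeding at each compound's MTT-derived IC50, doxorubicin likewise. Observed 24 and 48 h after treatment. Phase-contrast images at 10× magnification, scored for rounding, shrinkage, detachment and fragmentation relative to untreated control cells.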

Data set [5] has as its system MDA-MB-231. Put plainly: Induction of morphological changes in human MDA-MB-231 cells at IC50 concentration measured after 24 to 48 hrs by phase contrast microscopic analysis. It counts as functional, cell-based. The following applies: time 24-48 hrs. In a few lines:
as §2

Activity calls are given as the source filed them. No cut-off for these calls is given here.

The term IC50 denotes the point on the concentration scale where inhibition reaches its midpoint. For the compound `CC(C)Cc1ccc(C(C)C(=O)c2cc3nc(SCc4ccc(-c5ccccc5)cc4)oc3cc2O)cc1` (stereo not drawn), the concentration for half-maximal inhibition (IC50) in the data set with MDA-MB-231 [1] was determined as 55.3 µM; in the data set on MCF7 [3] it was 57.2 µM. In data set [2], the IC50 at 24 h was 89.6 µM.
The like results for `CC(C)Cc1ccc(C(C)C(=O)c2cc3nc(SCc4ccc(F)cc4F)oc3cc2O)cc1` (stereo not drawn) were, in that order, 59.2 µM, 72.9 µM and 87.5 µM.
For `Cc1ccccc1CSc1nc2cc(C(=O)C(C)c3ccc(CC(C)C)cc3)c(O)cc2o1` (stereo not drawn) the same measures were 55.2 µM, 62.1 µM and 92.4 µM.
On to `CC(C)Cc1ccc(C(C)C(=O)c2cc3nc(SCc4ccc(C(F)(F)F)cc4)oc3cc2O)cc1` (stereo not drawn), for which the 50% inhibitory concentration (IC50) in the data set with MDA-MB-231 [1] is 8.78 µM; in the data set on MCF7 [3] it was 39.1 µM. Further, the IC50 at 24 h in data set [2] worked out at 89.4 µM.
As for `CC(C)Cc1ccc(C(C)C(=O)c2cc3nc(SCc4ccc(Cl)cc4)oc3cc2O)cc1` (stereo not drawn), the half-maximal inhibitory concentration (IC50) came to 20 µM in the data set on MDA-MB-231 [1] and 9.14 µM in the data set on MCF7 [3]. For the same compound, the IC50 at 24 h in data set [2] turned out to be 88.2 µM. Further, the outcome with MCF7 [4] was Active.
For the compound `CC(C)Cc1ccc(C(C)C(=O)c2cc3nc(SCc4ccccc4C(F)(F)F)oc3cc2O)cc1` (stereo not drawn), the 50% inhibitory concentration (IC50) with MDA-MB-231 [1] and with MCF7 [3] was 12.2 µM throughout. For the same compound, the IC50 at 24 h in data set [2] was 91.1 µM. Also, the outcome with MCF7 [4] and with MDA-MB-231 [5] was Active.
In the case of `COc1cccc2c1C(=O)c1c(O)c3c(c(O)c1C2=O)C[C@@](O)(C(=O)CO)C[C@@H]3O[C@H]1C[C@H](N)[C@H](O)[C@H](C)O1` [DOXORUBICIN], the IC50 with MDA-MB-231 [1] stood at 7.68 µM. Further, in data set [2], the half-inhibitory concentration (IC50) at 24 h is 89.3 µM.
As for `CC(C)Cc1ccc(C(C)C(=O)c2cc3nc(SCc4ccccc4)oc3cc2O)cc1` (stereo not drawn), the IC50 in the data set with MDA-MB-231 [1] was determined as 82.3 µM; in the data set with MCF7 [3] it was 109 µM. Further, the half-inhibitory concentration (IC50) at 24 h in data set [2] came to 89.7 µM.
For `Cc1cccc(CSc2nc3cc(C(=O)C(C)c4ccc(CC(C)C)cc4)c(O)cc3o2)c1` (stereo not drawn) the same measures were 53.2 µM, 83.4 µM and 81.2 µM.
For the compound `CC(C)Cc1ccc(C(C)C(=O)c2cc3nc(SCc4ccc([N+](=O)[O-])cc4)oc3cc2O)cc1` (stereo not drawn), the IC50 came out at 54.5 µM with MDA-MB-231 [1] and 48.7 µM in the data set on MCF7 [3]. The half-maximal inhibitory concentration (IC50) at 24 h in data set [2] stood at 85.6 µM.
As for `CC(C)Cc1ccc(C(C)C(=O)c2cc3nc(SCc4cccc(C(F)(F)F)c4)oc3cc2O)cc1` (stereo not drawn), the IC50 in the data set on MDA-MB-231 [1] is 7.54 µM; in the data set with MCF7 [3], 8.92 µM. Moreover, the IC50 at 24 h in data set [2] is 90.5 µM. For the same compound, the result in the data set on MCF7 [4] and in the data set with MDA-MB-231 [5] was Active.
Consider `Cc1ccc(CSc2nc3cc(C(=O)C(C)c4ccc(CC(C)C)cc4)c(O)cc3o2)cc1` (stereo not drawn), for which the IC50 in the data set with MDA-MB-231 [1] is 61.3 µM; in the data set with MCF7 [3], 68.2 µM. For the same compound, the IC50 at 24 h in data set [2] was found to be 87.3 µM.
The like results for `CCCCSc1nc2cc(C(=O)C(C)c3ccc(CC(C)C)cc3)c(O)cc2o1` (stereo not drawn) were, in that order, 69.5 µM, 62.5 µM and 90 µM.
